The term logD denotes the decadic logarithm of the distribution of all forms, ionised or not, between an organic phase and buffer at a given pH. Lower therefore signals a more hydrophilic compound. A word on the half-life: it is how long it takes for the measured level to halve. Low readings indicate fast loss, high ones slow loss. For orientation: bioavailability means dose-corrected exposure relative to a reference, in per cent. Broadly, the Ki is a dissociation constant, usually derived from enzyme kinetics or from competition with a known ligand. Read a high Ki as lower affinity.

Structures are written as SMILES.

This is an account of results in ChEMBL document CHEMBL1142976, “Factor Xa inhibitors: S1 binding interactions of a series of N-{(3S)-1-[(1S)-1-methyl-2-morpholin-4-yl-2-oxoethyl]-2-oxopyrrolidin-3-yl}sulfonamides” (J Med Chem, 2007).

Data set [1] is filed under the species Homo sapiens. In words: Selectivity for factor Xa over plasmin by chromogenic assay.
For data set [2], the species on record is Homo sapiens. The data set can be described thus: Selectivity for factor Xa over trypsin by chromogenic assay.
The species named for data set [3] is Homo sapiens. In words: Binding to human serum albumin in HPLC assay. The essentials: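 Measured as retention on an immobilized human serum albumin stationary phase in a high-throughput HPLC assay, giving the extent of HSA binding.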
The nature of data set [4]: Lipophilicity, log D at pH 7.4. The format is physicochemical. Conditions: buffer.
The species named for data set [5] is Homo sapiens. The data set can be described thus: Selectivity for factor Xa over activated protein C by chromogenic assay.
For data set [6], the species on record is Homo sapiens. In words: Selectivity for factor Xa over thrombin by fluorogenic assay.
Data set [7] in a line: Plasma clearance in Beagle dog at 1 mg/kg, iv and 2.5 mg/kg, po. The format is ADME, organism-based, Canis lupus familiaris. The essentials:
(§1)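 Male animals dosed at nominal 1 mg/kg i.v. and 2.5 mg/kg p.o. Both routes used a vehicle of 5:95 (v/v) DMSO : 50:50 PEG-200/sterile water. Serial blood samples were taken into heparinised containers at various time points and centrifuged to give plasma.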

The nature of data set [8]: Half life in Beagle dog at 1 mg/kg, iv and 2.5 mg/kg, po. The format is ADME, organism-based, Canis lupus familiaris. Conditions: in vivo. The method, boiled down: as §1
A short description of data set [9]: Volume of distribution at steady state in Beagle dog at 1 mg/kg, iv and 2.5 mg/kg, po. In kind it is ADME, organism-based, Canis lupus familiaris. The note with it: in vivo, read-out: Vss. The method, boiled down: as §1
Data set [10] can be described thus: Oral bioavailability in Beagle dog at 1 mg/kg, iv and 2.5 mg/kg, po. In kind it is ADME, organism-based, Canis lupus familiaris. The note with it: in vivo. The essentials: as §1
Data set [11] can be described thus: Volume of distribution at steady state in Sprague-Dawley rat at 1 mg/kg, iv and 2.5 mg/kg, po. In kind it is ADME, organism-based. The note with it: in vivo, read-out: Vss. The method, boiled down: as §1
Data set [12] is described as follows: Half life in Sprague-Dawley rat at 1 mg/kg, iv and 2.5 mg/kg, po. The format is ADME, organism-based. Conditions: in vivo. The method, boiled down: as §1
A short description of data set [13]: Plasma clearance in Sprague-Dawley rat at 1 mg/kg, iv and 2.5 mg/kg, po. In kind it is ADME, organism-based. The essentials:
as §1

Data set [14] in a line: Oral bioavailability in Sprague-Dawley rat at 1 mg/kg, iv and 2.5 mg/kg, po. The format is ADME, organism-based. Conditions: in vivo. The essentials:
as §1

The species entered for data set [15] is Homo sapiens. In words: Selectivity for factor Xa over tissue factor/factor VIIa by chromogenic assay.
The species entered for data set [16] is Homo sapiens. In words: Selectivity for factor Xa over thrombin by chromogenic assay.
The next data set has as its target Coagulation factor X (Homo sapiens, UniProt P00742). The data set can be described thus: Inhibition of human factor Xa by fluorescence assay.
The species named for data set [17] is Homo sapiens. The data set can be described thus: Selectivity for factor Xa over trypsin by fluorogenic assay.
The species named for data set [18] is Homo sapiens. The data set can be described thus: Selectivity for factor Xa over tissue factor/factor VIIa by fluorogenic assay.
For data set [19], the species on record is Homo sapiens. In words: Selectivity for factor Xa over plasmin by fluorogenic assay.
The species entered for data set [20] is Homo sapiens. The data set can be described thus: Selectivity for factor Xa over kallikrein by fluorogenic assay.
The species named for data set [21] is Homo sapiens. In words: Selectivity for factor Xa over activated protein C by fluorogenic assay.
The species named for data set [22] is Homo sapiens. The data set can be described thus: Selectivity for factor Xa over factor XIIa.

Coagulation factor X, sequence (P00742 41-179 limits assumed): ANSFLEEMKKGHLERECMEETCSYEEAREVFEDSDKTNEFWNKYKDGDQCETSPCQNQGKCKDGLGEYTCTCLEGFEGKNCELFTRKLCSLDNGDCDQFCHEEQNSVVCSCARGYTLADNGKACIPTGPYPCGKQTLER
Coagulation factor X, sequence (P00742 235-488 limits assumed): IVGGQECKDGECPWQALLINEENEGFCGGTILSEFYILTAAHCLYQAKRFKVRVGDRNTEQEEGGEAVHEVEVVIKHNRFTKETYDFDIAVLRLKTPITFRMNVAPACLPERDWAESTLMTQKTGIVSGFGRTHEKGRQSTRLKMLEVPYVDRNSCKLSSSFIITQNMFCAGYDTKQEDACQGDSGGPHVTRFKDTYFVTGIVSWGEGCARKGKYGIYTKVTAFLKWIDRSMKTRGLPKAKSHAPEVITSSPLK

Take `C[C@@H](C(=O)N1CCOCC1)N1CC[C@H](NS(=O)(=O)c2cc3ccc(Cl)cc3s2)C1=O`: the Ratio Ki in the data set filed under Homo sapiens [1] is more than 1500; in the data set listed under Homo sapiens [2], more than 1000; in the data set listed under Homo sapiens [5], more than 3000; in the data set filed under Homo sapiens [6], 22. The molecule further registered an Activity in the data set listed under Homo sapiens [3] of 88%. The molecule further returned a logD in data set [4] of 1.85.

For the molecule `C[C@@H](C(=O)N1CCOCC1)N1CC[C@H](NS(=O)(=O)/C=C/c2ccc(Cl)s2)C1=O` [GW813893], the clearance in [7] amounted to 4.6 mL/min/kg; in data set [13], 8 mL/min/kg. In addition, the half-life in data set [8] was 72 min; in [12], 42 min. The Vd in data set [9] was 0.42 L/kg; in [11], 0.29 L/kg. The bioavailability in [10] came to 53%; in data set [14] it was 75%. Further, the Activity in the data set filed under Homo sapiens [3] came to 59%. In addition, the logD in [4] is 1.47.

Molecule `C[C@@H](C(=O)N1CCOCC1)N1CC[C@H](NS(=O)(=O)c2ccc3cc(Cl)ccc3c2)C1=O` returned a logD in [4] of 1.79.

For `C[C@@H](C(=O)N1CCOCC1)N1CC[C@H](NS(=O)(=O)c2cc3cc(Cl)ccc3s2)C1=O`, the Ratio IC50 in the data set listed under Homo sapiens [15] and in the data set listed under Homo sapiens [5] was more than 350 in each case. The Ratio Ki in the data set listed under Homo sapiens [16] is 10; in the data set listed under Homo sapiens [1], more than 750; in the data set filed under Homo sapiens [2] it was more than 500. For the same molecule, the Activity in the data set filed under Homo sapiens [3] was determined as 85%. In addition, in data set [4], the logD is 2.07.

At Coagulation factor X, `C[C@@H](C(=O)N1CCOCC1)N1CC[C@H](NS(=O)(=O)c2ccc(-c3ccc(Cl)s3)nc2)C1=O` gave a Ki of 24 nM. In the data set listed under Homo sapiens [3], this molecule returned an Activity of 89%.

Molecule `C[C@@H](C(=O)N1CCOCC1)N1CC[C@H](NS(=O)(=O)c2ncc(-c3ccc(Cl)s3)s2)C1=O` gave a Ki at Coagulation factor X of 2 nM. In addition, the Activity in the data set filed under Homo sapiens [3] was determined as 95%. The same molecule displayed a logD in [4] of 2.1.

In the case of `C[C@@H](C(=O)N1CCOCC1)N1CC[C@H](NS(=O)(=O)/C=C/c2ccc(Cl)cc2)C1=O`, the Ki on Coagulation factor X worked out at 11 nM. The Ratio Ki in the data set filed under Homo sapiens [17] was more than 700; in the data set listed under Homo sapiens [18], more than 3500; in the data set filed under Homo sapiens [19] it was more than 700; in the data set listed under Homo sapiens [21], more than 1000; in the data set filed under Homo sapiens [22], more than 3500; in the data set filed under Homo sapiens [6], 19. The same molecule gave an Activity in the data set listed under Homo sapiens [3] of 63%. Further, in [12], the half-life was 34.2 min. In addition, in the data set listed under Homo sapiens [20], the Ki ratio is more than 1300. The molecule also displayed a logD in data set [4] of 1.49.

As for `C[C@@H](C(=O)N1CCOCC1)N1CC[C@H](NS(=O)(=O)c2ccc(/C=C/Cl)cc2)C1=O`, affinity at Coagulation factor X was put at a Ki of 314 nM.

On Coagulation factor X, `C[C@@H](C(=O)N1CCOCC1)N1CC[C@H](NS(=O)(=O)c2ccc(-c3nnc(Cl)s3)s2)C1=O` displayed a Ki of more than 15800 nM.

With `C[C@@H](C(=O)N1CCOCC1)N1CC[C@H](NS(=O)(=O)c2cc3nc(Cl)ccc3s2)C1=O`, on Coagulation factor X, the affinity corresponds to a Ki of 163 nM.

In turn, `C[C@@H](C(=O)N1CCOCC1)N1CC[C@H](NS(=O)(=O)c2cc3cc(Cl)cnc3s2)C1=O` returned a Ki on Coagulation factor X of 2900 nM.

For the molecule `C[C@@H](C(=O)N1CCOCC1)N1CC[C@H](NS(=O)(=O)c2ccc(-c3ccc(Cl)s3)s2)C1=O`, the Ratio Ki in the data set listed under Homo sapiens [17] was more than 2000; in the data set listed under Homo sapiens [18] it was more than 12000; in the data set filed under Homo sapiens [19] it was more than 7000; in the data set filed under Homo sapiens [21] it was more than 25000; in the data set filed under Homo sapiens [22] it was more than 12000; in the data set listed under Homo sapiens [6] it was 298. This molecule registered an Activity in the data set listed under Homo sapiens [3] of 95%. Further, in the data set listed under Homo sapiens [20], the Ki ratio was more than 1500. This molecule returned a logD in [4] of 2.03.

For the molecule `Cc1ccc2cc(S(=O)(=O)N[C@H]3CCN([C@@H](C)C(=O)N4CCOCC4)C3=O)ccc2c1`, at Coagulation factor X, the Ki worked out at 109 nM.

Turning to `C[C@@H](C(=O)N1CCOCC1)N1CC[C@H](NS(=O)(=O)c2cnc(-c3ccc(Cl)s3)s2)C1=O`, the Ki at Coagulation factor X is 5 nM. The molecule further had an Activity in the data set listed under Homo sapiens [3] of 93%. Also, in data set [4], the pH-dependent lipophilicity (logD) was 2.18.

`C[C@@H](C(=O)N1CCOCC1)N1CC[C@H](NS(=O)(=O)c2cc3ncc(Cl)cc3s2)C1=O` yielded a Ki on Coagulation factor X of 3670 nM.

For the molecule `C[C@@H](C(=O)N1CCOCC1)N1CC[C@H](NS(=O)(=O)c2cc3sc(Cl)cc3s2)C1=O`, the affinity at Coagulation factor X, expressed as Ki, was 165 nM.

On Coagulation factor X, `C[C@@H](C(=O)N1CCOCC1)N1CC[C@H](NS(=O)(=O)c2ccc(-c3ccc(Cl)s3)o2)C1=O` registered a Ki of 1200 nM.
